Publication PMC3694426 (Clinical cancer research : an official journal of the …, 2013)

Legend:
[1] = tested on: basal cell carcinoma (BCC); assay: antitumor activity in patients with BCC; type: in vivo, human
Procedure, shortened: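 Oral test compound, once daily in 28-day cycles, given as an outpatient, preceded by a single dose 7 days before cycle 1. BCC patients were dosed at 130 or 160 mg. Evaluable meant more than one dose plus a post-baseline clinical or RECIST 1.0 assessment. Treatment continued until progression, unacceptable adverse events or withdrawal.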

SCLC tumors = details: cited from earlier work
[2] = tested on: transgenic pancreatic cancer models; details: cited from earlier work
[3] = 28 evaluable vismodegib-naïve BCC patients

Structure (SMILES): CC1=C2C[C@H]3[C@@H](CC[C@@H]4C[C@H](NS(C)(=O)=O)CC[C@@]43C)[C@@H]2CC[C@@]2(C1)O[C@@H]1C[C@H](C)CN[C@H]1[C@H]2C [IPI-926]
- complete response (CR) [1, 3]: 2 patients
- partial response (PR) [1, 3]: 6 patients
- patients with objective response [1, 3]: Eight
- patients showing a response ([1]; HhP inhibitor-naïve evaluable BCC patients, doses ≥130 mg): 8 of 28
- difference in efficacy between the 130- and 160-mg dose levels ([1]; full BCC cohort (N = 39)): no apparent difference in efficacy
- objective responses ([1]; nine BCC patients previously treated with vismodegib): no objective responses
- regrowth of SCLC tumors following chemotherapy (SCLC tumors): delays regrowth
- intratumoral concentration of gemcitabine [2]: enhanced intratumoral concentration of gemcitabine
